The record followed here is ChEMBL document CHEMBL4513216, “Probing the Open Global Health Chemical Diversity Library for Multistage-Active Starting Points for Next-Generation Antimalarials” (ACS Infect Dis, 2020).

The nature of this data set: Toxicity liver stage against HepG2, at 10uM. As to conditions: human, HepG2-A16-CD81EGFP cells; read-out: INHIBITION
Further details: test concentration 10 uM, cell line HepG2-A16-CD81EGFP. The data set is classed as cell-based. In outline:
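Uninfected HepG2-A16-CD81EGFP cells, 3 × 10^3 per well, 1536-well, plated on prespotted compound at 10 μM final, parasite-free screening media added to match infected plates; puromycin 10 μM positive, DMSO 0.5% negative; run in parallel with 48 h PbLuc assay at 37 °C, 5% CO2; viability by CellTiter-Glo luminescence, normalized to controls.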
Consider `c1ccc(O[C@H]2COCCN(CC3CC3)C2)cc1`, for which the cytotoxicity at 10 µM is 5.76%.
As for `COc1ccc(C(=O)N2CCN3C(=O)CNC(=O)[C@@H]3C2)cc1`, the figure is -7.1%; as for `CCN(CC)CC[C@H]1CN(C(=O)CC(C)(C)C)CC[C@H]1CC(=O)O`, -0.668%; as for `CSc1ncccc1C(=O)N(CCO)Cc1ccccc1`, 2.22%.
Under `O=C(c1cccc(C(F)(F)F)c1)N1CC(=O)N(C2CCC2)CC(O)C1` (configuration not stated) stands -3.16%; under `Cc1ccc2c(c1)C1(CC(=O)Nc3[nH]ncc31)C(=O)N2C` (configuration not stated), -1.6%.
As to `CC1CC(=O)c2cc(C(=O)N3CCc4ccccc43)c(=O)[nH]c2C1` (configuration not stated), the cytotoxicity at 10 µM is -5.67%.
Regarding `Cn1cc(NC(=O)CNC(=O)N2CCN(c3ccccc3)CC2)cn1`, the cytotoxicity at 10 µM came out at 0.0207%.
Consider `Cn1nc(N2CCCC(C(=O)Nc3nccs3)C2)ccc1=O` (configuration not stated), for which the cytotoxicity at 10 µM was 3.19%.
As for `Cn1cccc1C(=O)N1CCc2ccc(=O)n(C)c2CC1`, the figure is -0.756%; as for `Cc1cc(C(=O)N2C[C@@H]3COC[C@]3(c3nnc(C(C)C)o3)C2)on1`, -2.52%.
As for `CCOc1cc(C)c(-c2cc(N)[nH]n2)cc1OCC`, the cytotoxicity at 10 µM was -7.27%.
Under `O=c1c2cn[nH]c2nc(SCCN2CCOCC2)n1-c1ccccc1` stands 0.219%.
Under `CCO[C@@H]1CO[C@@]2(CCCN(C(=O)c3ccc(OC)c(F)c3)C2)C1` stands 3.02%; under `CCn1cc(S(=O)(=O)N(CCc2ccccc2)Cc2ccn(C)n2)cn1`, 2.6%.
Regarding `Cc1ccc(NC(=O)c2n[nH]c(-n3cnnc3)n2)cc1C`, the cytotoxicity at 10 µM was -1.4%.
Turning to `CCC(=O)NCCc1cc2nc(-c3ccncc3)ccn2n1`, the cytotoxicity at 10 µM worked out at 1.65%.
As to `CC(C)NC(=O)N1CCCCCC1C1CCN(c2ncccn2)CC1` (configuration not stated), the cytotoxicity at 10 µM is -23.2%.
As to `Cc1cc(N(C)C)nc(N2CCn3c(nnc3C3CC3)C2)n1`, the cytotoxicity at 10 µM came to 0.485%.
As for `CS(=O)(=O)CCn1ccc(NC(=O)Cc2ccccc2F)n1`, the figure is 3.73%.
As for `CC(O)CN(C(=O)NC1CCN(CC2CCCCC2)CC1)C(C)C` (configuration not stated), the figure is 7.46%.
Under `Cc1noc(C)c1CN(C)C(=O)C1CCCCN1CC(C)C` (configuration not stated) stands 2.64%; under `Cc1cccc2nc(CN3CCCC(C)C3)cc(=O)n12` (configuration not stated), 2.46%.
In the case of `Cc1ccc(C(=O)Nc2ccccc2N2CCCC2)n1C`, the cytotoxicity at 10 µM was determined as 5.55%.
For `CN(CCOc1ccc(F)cc1)S(=O)(=O)c1cnn(C)c1`, the cytotoxicity at 10 µM is -3.23%.
Consider `Cc1ccc(CNC(=O)C2CCN(C(=O)C(C)C)CC2)n1C`, for which the cytotoxicity at 10 µM came out at 5.71%.
As for `CCC(CC)N(Cc1cc(=O)n(C)c(=O)n1C)C1CC1`, the figure is 15.8%.
As for `Cc1nnc(C(C)Nc2cccc(COCCOC(C)C)c2)o1` (configuration not stated), the figure is 2.29%; as for `CN(C1CCN(c2ccccn2)CC1)S(=O)(=O)c1ccccc1F`, 14%; as for `COCCNC(=O)C1(c2ccc(C)c(OC)c2)CCCC1`, -3.21%.
Under `Fc1ccc(CNC2CCN(CCc3ccncc3)CC2)cc1F` stands -12.6%; under `Cc1ccc(CNC(=O)C2CCCCN2C(=O)OC(C)(C)C)cn1` (configuration not stated), -0.408%; under `Cc1nc(C)n(C2CCCN(C(=O)CCc3cn(C)nc3C)C2)n1` (configuration not stated), -11.5%.
`O=C(NCCSCc1ccc(Br)s1)C1CCCN(C(=O)c2cccs2)C1` (configuration not stated): the cytotoxicity at 10 µM is -1.79%.
Under `COc1ncnc(N)c1CNCCOc1ccccc1Cl` stands 6.24%; under `CCCN1C(=O)C2(CCCCC2)NC1c1c[nH]nc1-c1cccnc1` (configuration not stated), 4.59%; under `CC(C)=CCN1CCN(C(=O)C2CC2)CC1`, 6.64%.
Under `CC(C)c1nccn1CCn1cnc2ccsc2c1=O` stands 4.4%; under `NS(=O)(=O)c1cnn(-c2ccc(NC(=O)C3CCCCC3)cn2)c1`, 2.27%.
Turning to `CCOc1cc(CNC(C)c2ccc(F)cc2)ccn1` (configuration not stated), the cytotoxicity at 10 µM was 10.9%.
Under `c1ccc(Cc2nc(CNCCn3cccn3)cs2)cc1` stands -2.79%; under `CSc1ccc(OCCN2CCNC(=O)CC2)cc1`, 5.59%; under `COc1ccccc1CN(Cc1nc(Cc2ccccc2)no1)C1CC1`, 9.54%.
Under `CC(C)(C)C(O)CN1CCN(CC(=O)NCC(F)(F)F)CC1` (configuration not stated) stands -10.2%; under `Cc1cc(NCC(C)C)ccc1C(=O)N(C)C`, 9.86%.
Consider `COCC1CN(C(=O)Nc2cc(Br)ccc2F)CCO1` (configuration not stated), for which the cytotoxicity at 10 µM was -0.749%.
As for `Cc1nc(C2CCCN(C(=O)CN3CCCNC3=O)C2)sc1C` (configuration not stated), the figure is 10.4%; as for `Cn1cc(N2CCC(NC(=O)c3c(F)cccc3F)C2=O)cn1` (configuration not stated), 2.5%.
As for `CCn1cnnc1C1CCN(C(=O)c2cnc3ccccc3n2)CC1`, the figure is -8.59%.
In the case of `CC(=O)NCc1nnn2c1CN(c1ncc(C)cn1)CCC2`, the cytotoxicity at 10 µM was -102%.
Under `CN(CCCc1cnn(C)c1)c1nccc(-c2cc(C(=O)O)ccn2)n1` stands -3.29%; under `CN(CC1(CO)CCOCC1)[C@@H]1c2ccccc2C2(CCNCC2)[C@H]1O`, -6.87%; under `CCCN1CCN(C(=O)c2cccc(C)n2)[C@H]2CS(=O)(=O)C[C@H]21`, 2.13%.
For the compound `CC1(C)CNC(=O)c2nc(C3CCN(C(=O)C4CC4)CC3)[nH]c2C1`, the cytotoxicity at 10 µM turned out to be 2.26%.
As for `CC(C)(C)CC(=O)N1CCC(n2cc(C3(O)CCCC3)nn2)CC1`, the figure is 8.64%; as for `CCOCc1nc(-c2cccc(OC)c2OC)n(C2CCN(C)CC2)n1`, -1.76%.
As for `CN(Cc1nccs1)C1CCN(c2ncccn2)CC1`, the figure is 10.1%.
Under `Cc1cnn(CC2CCN(c3cc(C(C)C)nc4ccnn34)CC2)c1` stands -10.5%; under `O=S(=O)(N1CCOCC1)N1CCCCC1CCc1ccc(O)cc1` (configuration not stated), -4.44%; under `CCS(=O)(=O)N1CCC(c2nnc(CN3CCCCCC3)n2C)CC1`, -8.01%.
For the compound `N#Cc1cccc(OC23CCCN(CC2)C3)c1` (configuration not stated), the cytotoxicity at 10 µM came out at 1.73%.
For `Cc1cccc2[nH]c(-c3cn(C4CCNCC4)nn3)nc12`, the cytotoxicity at 10 µM was -6.47%.
Under `CN(C)CC(=O)N1CCc2cccc(S(=O)(=O)N3CCOCC3)c2C1` stands 6.8%; under `CCCN1CCCC2(CCN(Cc3cncn3C3CCCC3)C2)C1=O` (configuration not stated), -13%; under `CCCN1CCCC2(CCN(S(=O)(=O)c3cc(C)nn3CC)C2)C1=O` (configuration not stated), 4.82%.
For `CCc1cc(N2CCC(NCCc3ccc(C)o3)CC2)nc(C)n1`, the cytotoxicity at 10 µM was -0.554%.
Under `CC(C)N1CCCC(C(=O)N2CCN(c3cccc(C(=O)O)c3)CC2)C1` (configuration not stated) stands 9.45%.
As for `CC1=C(C(=O)NCc2cccnc2-n2cnc3ccccc32)OCCO1`, the figure is -2%; as for `Cc1c(NC(=O)NC2CN3CCC2CC3)cccc1C(=O)N1CCCC1` (configuration not stated), 10.1%; as for `CCCc1ccc(CN2CCC3(CCC(=O)N(C)CC3)CC2)o1`, -4.35%.
In the case of `CC(=O)N1CCN(Cc2ccc(C(F)(F)F)c(F)c2)CC(O)C1` (configuration not stated), the cytotoxicity at 10 µM is -2.2%.
Under `CC(=O)N1CCCN(C(=O)c2cnn(C(C)(C)C)c2C)CC1` stands 2.89%.
Under `Cc1nnc(NC(=O)NCc2ccc(OC(C)C)nc2)s1` stands -10.4%; under `Cc1cc2n(n1)CC(CNCc1ccc(Oc3ccccc3)nc1)CN2` (configuration not stated), -10.1%; under `CC(C)c1noc(CCCC(=O)N2CCN(Cc3ccsc3)CC2)n1`, -5.19%.
With `O=C(c1ccc2c(c1)COC2)N1CCN(CCO)CC1`, the cytotoxicity at 10 µM was -16.5%.
Take `CCn1ncc2c1CCCC2NCc1ccc(OC)c(F)c1` (configuration not stated): the cytotoxicity at 10 µM is -6.07%.
Under `CCC(CC)C(=O)N(C)CC(=O)Nc1ccc(Br)cn1` stands -11.2%.
For `CC(C)CN1CC(C(=O)NCCNc2ncccn2)CC1=O` (configuration not stated), the cytotoxicity at 10 µM was -23%.
For `Cc1nc(C2CCCN2CCCc2nc3ccccc3o2)no1` (configuration not stated), the cytotoxicity at 10 µM was -9.24%.
For `O=C(NCCNc1ncccn1)N1CCN(C2CCCC2)CC1`, the cytotoxicity at 10 µM was -10%.
As for `COc1c(C2CCCN2CC(=O)Nc2ccncc2)c(C)nn1C` (configuration not stated), the figure is -12.7%; as for `Cc1ccc2cc(C(=O)N3CCC(Nc4cccnn4)CC3)[nH]c2c1`, -21%; as for `CC(Cn1ccnc1)NC(=O)N1CCCN(Cc2cccs2)CC1` (configuration not stated), -12.4%.
`Cc1nc(C)n(CC2CN(CCC(=O)N3CCCCC3)CCO2)n1` (configuration not stated): the cytotoxicity at 10 µM was -4.64%.
Under `O=C(CCSc1ccccc1F)NS(=O)(=O)c1ccc2c(c1)OCCO2` stands -0.841%.
Under `O=C(CCc1ccc(F)cc1)NS(=O)(=O)c1ccc2c(c1)OCCO2` stands -12.8%; under `Cc1nnc(CN2CCN(CCOc3ccccc3C#N)CC2)n1C`, -5.8%.
Consider `O=C(NCc1cc[nH]n1)N1CCCCC(N2CCCC2)C1` (configuration not stated), for which the cytotoxicity at 10 µM is -11.5%.
As for `COc1cccc(CCNC(=O)CN2CCCC2c2noc(C)n2)c1` (configuration not stated), the figure is -0.489%; as for `CC(NC(=O)CCC(=O)c1cccs1)c1nnc2n1CCCCC2` (configuration not stated), -7.76%; as for `COCCN(Cc1nc2c(cnn2C)c(=O)[nH]1)Cc1ccco1`, -5.04%.
As for `Cn1cnc(S(=O)(=O)N2CC3(CCN(Cc4ccncc4)C3)C2)c1`, the figure is -113%; as for `Cn1nnc2c1CCN(Cc1ccccn1)C2COCc1ccccc1` (configuration not stated), -117%.
Under `CC(=O)N1[C@H](Cn2cncn2)C[C@@H]2CN(c3ncc(F)cn3)CC[C@@H]21` stands -5.09%; under `CS(=O)(=O)N1C[C@@H]2CC[C@H]1CN(Cc1ccncc1)C2`, -2.34%; under `CN(C)S(=O)(=O)N1C[C@@H]2C[C@H](C(=O)NCc3ccccc3)[C@H](C1)O2`, 4.09%.
